This note sets out measurements from ChEMBL document CHEMBL3745695, “Novel Hits in the Correction of ΔF508-Cystic Fibrosis Transmembrane Conductance Regulator (CFTR) Protein: Synthesis, Pharmacological, and ADME Evaluation of Tetrahydropyrido[4,3-d]pyrimidines for the Potential Treatment of Cystic Fibrosis” (J Med Chem, 2015).

Values after ≈ are worked out from the molar mass of the structure shown. Active and inactive are the calls of the source. The rule behind the calls is not given here.

Data set [1] relates to Cystic fibrosis transmembrane conductance regulator (Homo sapiens), P13569 [F508del]. Nature of the data set: (§1) Corrector activity at human CFTR F508 deletion mutant expressed in FRT cells incubated for 25 mins with forskolin by YFP-based fluorescence analysis relative to control. In kind it is cell-based. In a few lines:
(§2)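 FRT cells co-expressing ΔF508-CFTR and YFP-H148Q/I152L, grown 18–24 h at 37 °C, then 18–24 h at 37 °C with test compound. Then 25 min in PBS with forskolin (20 μM) plus genistein (50 μM). Iodide injected (final 100 mM) with a 14-s read. Exponential fit of the final 11 s gave dF/dt. EC50/Emax from dose–response, normalized to DMSO (0%) and positive control (100%). Mean of 2–3 experiments.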

Data set [2] deals with T1, Cystic fibrosis transmembrane conductance regulator (Homo sapiens, UniProt P13569, F508DEL). The description is as §1. In kind it is cell-based. In a few lines: as §2
T1 sequence (P13569 as listed by the source): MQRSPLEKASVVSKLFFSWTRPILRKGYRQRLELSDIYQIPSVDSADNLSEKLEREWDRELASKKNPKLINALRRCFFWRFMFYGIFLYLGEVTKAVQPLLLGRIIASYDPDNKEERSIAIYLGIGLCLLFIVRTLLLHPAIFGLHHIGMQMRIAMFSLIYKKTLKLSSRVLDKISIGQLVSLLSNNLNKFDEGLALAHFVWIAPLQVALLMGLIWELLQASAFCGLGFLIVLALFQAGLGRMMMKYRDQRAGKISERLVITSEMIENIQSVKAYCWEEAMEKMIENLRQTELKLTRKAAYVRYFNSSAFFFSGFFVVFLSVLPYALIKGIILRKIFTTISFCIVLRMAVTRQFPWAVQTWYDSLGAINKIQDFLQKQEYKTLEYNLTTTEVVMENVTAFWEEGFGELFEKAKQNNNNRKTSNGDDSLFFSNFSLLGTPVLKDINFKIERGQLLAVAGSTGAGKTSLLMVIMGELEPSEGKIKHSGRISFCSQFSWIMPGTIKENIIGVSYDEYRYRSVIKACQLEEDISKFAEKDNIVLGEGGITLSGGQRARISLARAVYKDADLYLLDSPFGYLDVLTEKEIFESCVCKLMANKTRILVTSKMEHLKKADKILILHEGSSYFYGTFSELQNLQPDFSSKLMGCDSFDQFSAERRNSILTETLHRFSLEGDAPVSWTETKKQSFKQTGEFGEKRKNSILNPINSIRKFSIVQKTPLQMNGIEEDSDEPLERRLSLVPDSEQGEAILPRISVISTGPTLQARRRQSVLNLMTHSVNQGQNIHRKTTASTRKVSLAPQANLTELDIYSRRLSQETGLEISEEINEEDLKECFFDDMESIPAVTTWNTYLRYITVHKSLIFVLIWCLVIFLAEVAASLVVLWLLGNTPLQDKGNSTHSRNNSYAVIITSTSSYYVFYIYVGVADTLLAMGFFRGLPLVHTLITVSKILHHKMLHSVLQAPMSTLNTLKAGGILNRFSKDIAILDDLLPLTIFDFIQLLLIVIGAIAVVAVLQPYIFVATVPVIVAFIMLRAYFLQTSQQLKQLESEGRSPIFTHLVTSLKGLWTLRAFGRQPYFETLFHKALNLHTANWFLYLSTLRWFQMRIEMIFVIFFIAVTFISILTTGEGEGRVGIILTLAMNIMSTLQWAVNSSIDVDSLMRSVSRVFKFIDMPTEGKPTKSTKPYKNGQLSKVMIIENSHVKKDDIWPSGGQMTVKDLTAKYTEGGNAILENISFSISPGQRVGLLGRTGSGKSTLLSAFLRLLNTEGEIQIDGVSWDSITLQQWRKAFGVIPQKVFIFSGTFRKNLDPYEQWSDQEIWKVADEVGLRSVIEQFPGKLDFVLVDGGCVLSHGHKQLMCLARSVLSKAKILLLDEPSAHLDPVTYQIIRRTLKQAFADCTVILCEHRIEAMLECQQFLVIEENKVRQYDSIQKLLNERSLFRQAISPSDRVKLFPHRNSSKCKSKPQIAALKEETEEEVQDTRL
The test system of data set [3] is Cystic fibrosis transmembrane conductance regulator (Homo sapiens), P13569 [F508del]. Nature of the data set: Corrector activity at human CFTR F508 deletion mutant expressed in FRT cells at 15 uM incubated for 25 mins with forskolin by YFP-based fluorescence analysis relative to control. In kind it is cell-based.
Sequence of Cystic fibrosis transmembrane conductance regulator (Homo sapiens), P13569 [F508del] (P13569 as listed by the source): as above
A short description of data set [4]: Permeability of compound at 10 uM after 4 hrs by PAMPA. The data set is classed as ADME. The method in brief:
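PAMPA with porcine brain lipid (2% w/v in dodecane). Compound 10 μM in HBSS/Hepes pH 7.4 in the donor well, 4 h at 37 °C and 80% humidity, warfarin membrane-integrity control. Donor and acceptor concentrations by UPLC-MS-TOF; effective permeability Pe calculated.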
For orientation: In PAMPA a lipid-coated filter parts donor from acceptor wells.

A further data set addresses CYP3A4 (Homo sapiens, UniProt P08684). Nature of the data set: Metabolic stability assessed as recombinant human CYP3A4-mediated drug degradation by measuring compound remaining incubated for 1 hr by MS analysis. The data set is classed as ADME. To be noted: read-out: Stability. In a few lines:
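Recombinant hCYP3A4 at 20 pmol/mL, compound at 1 μM final with 0.25% organic solvent. 1 h at 37 °C with or without NADPH regenerating system, acetonitrile stop. Reported as % remaining by MS, NADPH sample versus the no-NADPH control.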

Data set [5] is described as follows: Apparent permeability from apical to basolateral side in MDCK cells at 10 uM incubated for 2 hrs by LC-MS analysis. To be noted: dog. The data set is classed as ADME, cell-based, Canis lupus familiaris. In a few lines:
(§3)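 MDCK monolayers on inserts seeded 5 days earlier, TEER >70 Ohm×cm². Compound 10 μM in HBSS-Hepes added to the donor side, in duplicate, each direction. 2 h at 37 °C with agitation, sampled at 0 and 120 min, LC-MS. Integrity checked with Lucifer Yellow. Papp calculated for each direction; efflux ratio is B→A over A→B.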

In data set [6] the test system is Cystic fibrosis transmembrane conductance regulator (Homo sapiens), P13569 [F508del]. The data set can be described thus: (§4) Corrector activity at human CFTR F508 deletion mutant expressed in human A549 cells incubated for 25 mins by YFP-based fluorescence analysis. In kind it is cell-based. The method in brief: (§5)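 A549 cells stably co-expressing ΔF508-CFTR and YFP-H148Q/I152L, cultured in DMEM/F-12. Corrector treatment 18–24 h at 37 °C, then 25 min forskolin (20 μM) plus genistein (50 μM). Iodide injected (final 100 mM). Initial slope dF/dt taken from an exponential fit of the final 11 s. EC50/Emax from dose–response. Mean of 2–3 independent experiments.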

Data set [7] can be described thus: Stability in rat plasma assessed as compound remaining after 3 hrs by LC-MS/MS analysis. The data set is classed as ADME, cell-free. To be noted: read-out: Stability. In a few lines:
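Compound at 10 μM in 100% fresh rat plasma at 37 °C, sampled to 3 h. Quenched with 3 volumes cold acetonitrile, centrifuged 3000 g for 15 min, supernatant diluted 1:10 in water, LC-MS/MS. Reported as % remaining.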

In data set [8] the target is Cystic fibrosis transmembrane conductance regulator (Homo sapiens) (UniProt P13569). Nature of the data set: Activity at human wild type CFTR expressed in FRT cells at 10 uM incubated for 25 mins with forskolin by YFP-based fluorescence analysis. The data set is classed as cell-based. The method in brief:
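FRT cells stably co-expressing human CFTR and halide-sensing YFP-H148Q/I152L, plated 50,000 cells/well. At assay, PBS wash, then 25 min in PBS with forskolin (20 μM). Iodide solution injected (final I⁻ 100 mM) during a 14-s fluorescence reading (ex 500, em 535 nm). The final 11 s were fitted exponentially to give initial slope dF/dt. Test compounds at 10 μM, normalized to DMSO (100%). Mean of 2 or 3 independent experiments.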

Data set [9] in a line: Solubility of the compound in 50 mM ammonium acetate buffer at 250 uM at pH 7.4 after 24 hrs by UPLC/UV/TOF-MS analysis. The data set is classed as physicochemical. To be noted: for solubility at 24 h, 250 µM: 50 mM ammonium acetate buffer, pH 7.4. The method in brief:
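From 10 mM DMSO stock, 250 μM in 50 mM ammonium acetate pH 7.4 (2.5% DMSO final). Shaken 24 h at room temperature, filtered, diluted 1:2. UPLC/UV (254 nm) quantified against a 250 μM standard in acetonitrile/buffer.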

Data set [10] is described as follows: Efflux ratio of permeability from basolateral to apical over apical to basolateral side of MDCK cells at 10 uM incubated for 2 hrs by LC-MS analysis. The data set is classed as ADME, cell-based, Canis lupus familiaris. The note with it: dog. In a few lines:
as §3

Data set [11] addresses T1, Cystic fibrosis transmembrane conductance regulator. Described as §4. The data set is classed as cell-based. In a few lines:
as §5

Data set [12] has as its system Cystic fibrosis transmembrane conductance regulator (Homo sapiens), P13569 [F508del]. The data set can be described thus: Corrector activity at human CFTR F508 deletion mutant expressed in FRT cells at 10 uM incubated for 25 mins with forskolin by YFP-based fluorescence analysis relative to control. In kind it is cell-based.

Sequence of Cystic fibrosis transmembrane conductance regulator (Homo sapiens) (P13569 whole entry, looked up): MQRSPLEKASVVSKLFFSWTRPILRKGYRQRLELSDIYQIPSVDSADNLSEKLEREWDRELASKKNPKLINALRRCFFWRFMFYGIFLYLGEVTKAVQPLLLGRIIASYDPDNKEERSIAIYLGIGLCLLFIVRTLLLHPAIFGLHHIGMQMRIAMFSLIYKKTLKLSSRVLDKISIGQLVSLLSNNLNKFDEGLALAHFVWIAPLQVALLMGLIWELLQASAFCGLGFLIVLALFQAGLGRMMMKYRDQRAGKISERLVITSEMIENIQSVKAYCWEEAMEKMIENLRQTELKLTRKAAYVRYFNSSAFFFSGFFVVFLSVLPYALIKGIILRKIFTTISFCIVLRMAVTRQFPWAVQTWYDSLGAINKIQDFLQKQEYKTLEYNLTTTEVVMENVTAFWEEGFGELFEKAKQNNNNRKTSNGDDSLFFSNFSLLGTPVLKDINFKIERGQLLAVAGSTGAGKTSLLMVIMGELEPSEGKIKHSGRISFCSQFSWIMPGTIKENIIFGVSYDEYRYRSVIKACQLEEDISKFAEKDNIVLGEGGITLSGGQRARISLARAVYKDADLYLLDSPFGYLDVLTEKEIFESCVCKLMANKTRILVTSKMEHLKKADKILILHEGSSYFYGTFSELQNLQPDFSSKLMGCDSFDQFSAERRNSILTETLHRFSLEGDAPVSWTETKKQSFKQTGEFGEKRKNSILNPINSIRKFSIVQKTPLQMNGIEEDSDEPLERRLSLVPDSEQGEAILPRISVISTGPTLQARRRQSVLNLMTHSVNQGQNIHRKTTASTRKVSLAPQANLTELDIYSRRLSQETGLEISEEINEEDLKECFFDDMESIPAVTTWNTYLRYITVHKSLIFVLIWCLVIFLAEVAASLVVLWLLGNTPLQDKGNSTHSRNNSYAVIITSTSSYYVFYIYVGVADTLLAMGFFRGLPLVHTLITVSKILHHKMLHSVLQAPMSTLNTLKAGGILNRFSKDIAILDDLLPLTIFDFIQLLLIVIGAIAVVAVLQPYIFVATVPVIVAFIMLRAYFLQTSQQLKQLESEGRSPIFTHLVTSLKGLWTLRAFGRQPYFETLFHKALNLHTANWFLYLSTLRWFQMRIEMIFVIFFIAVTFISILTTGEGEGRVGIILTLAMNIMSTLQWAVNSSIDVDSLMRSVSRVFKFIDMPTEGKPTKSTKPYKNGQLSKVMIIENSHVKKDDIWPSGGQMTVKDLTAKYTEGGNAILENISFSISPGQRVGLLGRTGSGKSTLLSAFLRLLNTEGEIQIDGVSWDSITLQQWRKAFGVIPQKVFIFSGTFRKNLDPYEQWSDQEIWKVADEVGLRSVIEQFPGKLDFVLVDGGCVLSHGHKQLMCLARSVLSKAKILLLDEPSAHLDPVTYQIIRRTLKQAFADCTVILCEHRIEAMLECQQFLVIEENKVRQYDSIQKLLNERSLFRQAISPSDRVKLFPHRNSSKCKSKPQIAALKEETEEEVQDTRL
Sequence of CYP3A4 (P08684 whole entry): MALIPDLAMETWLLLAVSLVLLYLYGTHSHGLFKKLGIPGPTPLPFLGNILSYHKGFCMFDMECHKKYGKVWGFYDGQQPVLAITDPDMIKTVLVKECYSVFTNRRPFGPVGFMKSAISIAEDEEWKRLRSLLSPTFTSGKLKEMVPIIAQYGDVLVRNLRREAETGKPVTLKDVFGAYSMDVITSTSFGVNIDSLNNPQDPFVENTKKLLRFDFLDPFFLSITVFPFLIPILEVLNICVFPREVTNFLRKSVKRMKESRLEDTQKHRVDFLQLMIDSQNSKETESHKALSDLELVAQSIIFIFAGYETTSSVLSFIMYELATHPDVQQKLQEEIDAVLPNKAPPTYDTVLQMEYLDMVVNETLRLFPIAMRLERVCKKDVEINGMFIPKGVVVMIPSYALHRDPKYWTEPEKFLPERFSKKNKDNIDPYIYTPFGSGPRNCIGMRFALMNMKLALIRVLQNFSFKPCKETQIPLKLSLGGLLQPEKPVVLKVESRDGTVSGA

For the compound `NC(=O)C1CCN(c2nc(-c3ccccn3)nc3c2CN(Cc2ccccc2)CC3)CC1`, the Emax was found to be 56.6% in data set [1], 74.6% in data set [3], 34.4% in data set [6] and 103% in data set [8]. Also, in data set [2], the response was half-maximal at 1400 nM (EC50). For the same compound, the permeability entry in data set [4] was “permeable”. The remaining at 1 h at CYP3A4 was 71%. The Papp A→B at 2 h, 10 µM in [5] turned out to be 0.4 ×10⁻⁶ cm/s. Besides, the remaining at 3 h in data set [7] came to 85%. Moreover, in data set [9], the solubility at 24 h, 250 µM came to 250 µM (≈ 107 µg/mL). In addition, in [10], the efflux ratio at 2 h, 10 µM was 52.3.

For `OC1CCCN(c2nc(-c3ccccn3)nc3c2CN(Cc2ccccc2)CC3)C1` (stereo not drawn), the Emax in data set [1] is 62.9%; in data set [3] it was 68.3%; in data set [6], 30.6%; in data set [8], 97.8%. Further, the values for the EC50 in data set [2] and in data set [11] were 2800 nM and 400 nM, respectively. In addition, in [4], the permeability entry is “permeable”. In addition, the remaining at 1 h on CYP3A4 came out at 25%. Also, the solubility at 24 h, 250 µM in [9] came to 247 µM (≈ 99.2 µg/mL).

`COc1ccc(S(=O)(=O)N2CCN(C(C)c3nc(OC4CCCCC4)c4ccccc4n3)CC2)cc1` (stereo not drawn): the Emax in data set [12] is 41.4%; in [1], 92.9%. The compound also gave an EC50 in data set [2] of 2200 nM. Besides, the remaining at 1 h at CYP3A4 came to 13%. Besides, the solubility at 24 h, 250 µM in data set [9] was 1 µM (≈ 0.511 µg/mL).

For `CN1CCN(CCCNc2nc(-c3ccccn3)nc3c2CN(Cc2ccccc2)CC3)CC1`, in data set [1], the Emax turned out to be 53.4%. In addition, the concentration giving a half-maximal response (EC50) in [2] was 3100 nM. Moreover, in data set [4], the permeability entry is listed as “permeable”. Also, the remaining at 1 h on CYP3A4 was 100%. Further, in data set [5], the Papp A→B at 2 h, 10 µM was determined as 1.8 ×10⁻⁶ cm/s. In data set [6], the Emax entry was “inactive”. In data set [7], the remaining at 3 h was determined as 101%. In data set [9], this compound had a solubility at 24 h, 250 µM of 180 µM (≈ 82.4 µg/mL). Also, the efflux ratio at 2 h, 10 µM in data set [10] stood at 18.1.

As for `COc1ccc(Cl)cc1Nc1nc(-c2sc(NC(=O)c3ccccc3)nc2C)cs1`, the Emax is 100% in [12], 114% in [1] and 115% in [8]. In data set [2], this compound returned an EC50 of 1100 nM. Also, the remaining at 1 h on CYP3A4 came out at 55%. This compound also had a solubility in [9] (buffer, pH 7.4, 24 h, 250 µM) of 1 µM (≈ 0.457 µg/mL).

For `NC(=O)CN1CCN(c2nc(-c3ccccn3)nc3c2CN(Cc2ccccc2)CC3)CC1`, the Emax in data set [1] was determined as 57.9%; in [3] it was 30.1%; in [8], 94%. The same compound yielded an EC50 in [2] of 2800 nM. Further, in data set [4], the permeability result is “permeable”. On CYP3A4, the remaining at 1 h is 57%. Further, the Emax entry in [6] was “inactive”. This compound also gave a solubility at 24 h, 250 µM in data set [9] of 207 µM (≈ 91.8 µg/mL).

For `CC(=O)NC1CCN(c2nc(-c3ccccn3)nc3c2CN(Cc2ccc(Cl)cc2)CC3)CC1`, the Emax in [1] came out at 65.6%; in [6], 61.7%. Also, the EC50 in data set [2] was determined as 700 nM; in data set [11], 1900 nM. Further, the permeability entry in data set [4] is “permeable”. Further, the remaining at 1 h at CYP3A4 turned out to be 25%. The Papp A→B at 2 h, 10 µM in data set [5] came to 3.1 ×10⁻⁶ cm/s. In [7], the remaining at 3 h amounted to 93.2%. In data set [9], the solubility at 24 h, 250 µM worked out at 198 µM (≈ 94.4 µg/mL). Moreover, in data set [10], the efflux ratio at 2 h, 10 µM was determined as 12.1.

The Emax is the greatest response seen or fitted, relative to the assay's reference. Usually EC50 stands for the concentration needed to bring the measured effect to its halfway point. Low readings indicate an effect from little substance, high ones a need for much substance. A word on the Papp A→B: it is how fast a substance crosses the layer from the apical side. In general, solubility refers to the dissolved amount per volume that the medium holds. A low value points to a poorly soluble substance. A word on the efflux ratio: it is the permeability from basolateral to apical divided by that in the opposite direction, in the common usage.
